In ChEMBL document CHEMBL1125868, “Antidopaminergic effects of the stereoisomers of N-[(1-alkyl-2- pyrrolidinyl)methyl]-5-sulfamoylbenzamides and -2,3-dihydrobenzofuran-7-carboxamides” (J Med Chem, 1991):

Tests used:
[1] = molecular target: D(2) dopamine receptor (Rattus norvegicus, UniProt P61169); test: Binding affinity towards dopamine receptor D2 using as [3H]-spiperone radioligand.
Procedure, shortened: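 Rat striatal membranes washed in 50 mM Tris-HCl pH 7.7, then resuspended in 50 mM Tris-HCl pH 7.1 with NaCl, KCl, CaCl2, MgCl2, ascorbate and 10 μM pargyline, preincubated 10 min at 37 °C. Incubated with [3H]spiperone (0.2 nM final) for 20 min at 37 °C, then filtered. IC50 read from concentration-inhibition curves.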

[2] = test system: Mus musculus; test: Ability to inhibit apomorphine induced hyperactivity in mice after intraperitoneal administration; type: functional; settings: ip
Procedure, shortened: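 Male mice in groups of three, dosed ip 1 h before apomorphine HCl 0.5 mg/kg sc. Motor activity counted for 20 min right after apomorphine.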

[3] = test system: Dopamine receptor (Mus musculus); test: Inhibitory effects on the hyperactivity against dopamine receptor after peroral administration

D(2) dopamine receptor, sequence (P61169 whole entry): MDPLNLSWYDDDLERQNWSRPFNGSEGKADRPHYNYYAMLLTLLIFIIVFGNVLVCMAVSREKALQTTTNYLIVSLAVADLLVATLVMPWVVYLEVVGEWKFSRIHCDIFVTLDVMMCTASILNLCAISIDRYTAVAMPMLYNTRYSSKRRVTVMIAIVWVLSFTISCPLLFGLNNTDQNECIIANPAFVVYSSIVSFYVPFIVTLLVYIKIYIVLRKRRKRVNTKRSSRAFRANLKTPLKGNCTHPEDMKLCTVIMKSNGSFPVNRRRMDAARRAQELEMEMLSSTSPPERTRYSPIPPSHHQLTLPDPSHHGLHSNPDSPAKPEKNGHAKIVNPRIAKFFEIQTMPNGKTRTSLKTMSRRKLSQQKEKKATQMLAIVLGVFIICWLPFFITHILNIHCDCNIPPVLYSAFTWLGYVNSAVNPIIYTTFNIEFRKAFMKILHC

| Structure (SMILES) | Ki [1] [nM] | ED50 [3] [mg/kg] | ED50 [2] [mg/kg] |
| --- | --- | --- | --- |
| CCCCN1CCC[C@H]1CNC(=O)c1cc(S(N)(=O)=O)ccc1OC | 51 | 135 | 49.2 |
| CCCCCCN1CCC[C@H]1CNC(=O)c1cc(S(N)(=O)=O)cc2c1O[C@@H](C)C2 | – | – | > 100 |
| CCN1CCC[C@H]1CNC(=O)c1cc(S(N)(=O)=O)cc2c1O[C@@H](C)C2 | 9.6 | 60.3 | 5.7 |
| CCN1CCC[C@@H]1CNC(=O)c1cc(S(N)(=O)=O)ccc1OC | – | – | > 250 |
| CCCCCCN1CCC[C@@H]1CNC(=O)c1cc(S(N)(=O)=O)ccc1OC | 59 | 65 | 28.2 |
| CCN1CCC[C@H]1CNC(=O)c1cc(S(N)(=O)=O)ccc1OC [LEVOSULPIRIDE] | – | – | 9.3 |
| CCCCN1CCC[C@@H]1CNC(=O)c1cc(S(N)(=O)=O)ccc1OC | 230 | 184 | 92.3 |
| CCCCN1CCC[C@@H]1CNC(=O)c1cc(S(N)(=O)=O)cc2c1O[C@H](C)C2 | – | – | 11.6 |
| CCCCCCN1CCC[C@H]1CNC(=O)c1cc(S(N)(=O)=O)ccc1OC | 1400 | > 100 | > 100 |

Now from value to compound, other results behind:

| Ki [1] [nM] | ED50 [3] [mg/kg] | Structure (SMILES) | ED50 [2] [mg/kg] |
| --- | --- | --- | --- |
| 9.4 | – | CCCCN1CCC[C@@H]1CNC(=O)c1cc(S(N)(=O)=O)cc2c1O[C@@H](C)C2 | 3.7 |
| 210 | – | CCCCN1CCC[C@H]1CNC(=O)c1cc(S(N)(=O)=O)cc2c1O[C@H](C)C2 | 72.1 |
| 21 | 87.3 | CCN1CCC[C@H]1CNC(=O)c1cc(S(N)(=O)=O)cc2c1O[C@H](C)C2 | 11 |
| 6.7 | – | CCCCCCN1CCC[C@@H]1CNC(=O)c1cc(S(N)(=O)=O)cc2c1O[C@@H](C)C2 | 12.2 |
| 650 | – | CCN1CCC[C@@H]1CNC(=O)c1cc(S(N)(=O)=O)cc2c1O[C@H](C)C2 | 145 |
| 400 | 419 | CCN1CCC[C@@H]1CNC(=O)c1cc(S(N)(=O)=O)cc2c1O[C@@H](C)C2 | 71.7 |
| 95 | – | CCCCN1CCC[C@H]1CNC(=O)c1cc(S(N)(=O)=O)cc2c1O[C@@H](C)C2 | 38.8 |
